{"data": "Published values gathered from unrelated publications", "PIK3C3": "Phosphatidylinositol 3-kinase catalytic subunit type 3 (PIK3C3, Homo sapiens, UniProt Q8NEB9)", "nupG": "nupG (Escherichia coli, UniProt P0AFF4)", "CA14": "Carbonic anhydrase 14 (CA14, Homo sapiens, UniProt Q9ULX7)", "note": "Compare with care: the assays were run in different laboratories. pEC50, pKd, pKi: −log10 of the molar value."}
{"SMILES": "C[C@H]1Oc2cc(cnc2N)-c2c(nn(C)c2C#N)CN(C)C(=O)c2ccc(F)cc21", "target": "Serine/threonine-protein kinase PLK4 (PLK4, Homo sapiens, UniProt O00444)", "read-out": "cell-free assay", "notes": "lysate", "quantity": "pKi", "value": 6.97}
{"SMILES": "N[C@H]1C[C@@H](C(=O)O)CC1=C(C(F)(F)F)C(F)(F)F", "target": "Ornithine aminotransferase, mitochondrial (OAT, Homo sapiens, UniProt P04181)", "read-out": "binding", "technique": "stopped-flow", "quantity": "pKd", "value": 2.52}
{"SMILES": "CCC(=O)N1CCC(C(=O)N(C)CC(=O)N2CCN(c3nc(-c4cnc(N)nc4C(F)F)nc(N4CCOCC4)n3)CC2)CC1", "target": "PIK3C3", "read-out": "binding", "technique": "competition with immobilised ligand", "quantity": "pKd", "value": 6.39}
{"SMILES": "Cc1cn([C@H]2C[C@H](O)[C@@H](CO)O2)c(=O)[nH]c1=O", "target": "nupG", "read-out": "binding", "technique": "ITC", "quantity": "pKd", "value": 3.79}
{"SMILES": "O=c1ccn([C@@H]2O[C@H](COP(=O)(O)OP(=O)(O)O[C@H]3OC[C@@H](O)[C@H](O)[C@H]3O)[C@@H](O)[C@H]2O)c(=O)[nH]1", "target": "UDP-glucose 6-dehydrogenase (UGDH, Homo sapiens, UniProt O60701)", "read-out": "enzyme activity", "mode": "inhibitor", "quantity": "pKi", "value": 6.74}
{"SMILES": "Nc1ccnc2ccccc12", "target": "Alpha-2C adrenergic receptor (ADRA2C, Homo sapiens, UniProt P18825)", "read-out": "ligand displacement", "technique": "radioligand", "notes": "cell membranes", "quantity": "pKi", "value": 4.09}
{"SMILES": "C[C@]12CC[C@H](O)CC1=CC[C@@H]1[C@@H]2CC[C@]2(C)C(c3cccnc3)=CC[C@@H]12", "target": "Estrogen receptor (ESR1, Homo sapiens, UniProt P03372, Y537C)", "read-out": "ligand displacement in cells", "technique": "radioligand", "quantity": "pKi", "value": 6.60}
{"SMILES": "Cc1cc(Nc2cc3ncccc3c(N[C@@H]3C[C@H]4CC[C@@H](C3)N4CCC#N)n2)n[nH]1", "target": "Death-associated protein kinase 3 (DAPK3, Homo sapiens, UniProt O43293)", "read-out": "binding", "technique": "competition with immobilised ligand", "quantity": "pKd", "value": 7.72}
{"SMILES": "CNc1nc(C#Cc2ccc(Cl)s2)nc2c1ncn2[C@H]1[C@H](O)[C@H](O)[C@]2(C(=O)OCc3ccccc3)C[C@H]12", "target": "Nociceptin receptor (OPRL1, Homo sapiens, UniProt P41146)", "read-out": "ligand displacement", "technique": "radioligand", "quantity": "pKi", "value": "< 5.00"}
{"SMILES": "Nc1ccn([C@@H]2O[C@H](CO)[C@@H](O)[C@H]2O)c(=O)n1", "target": "nupG", "read-out": "binding", "technique": "ITC", "quantity": "pKd", "value": 3.84}
{"SMILES": "On1ccccc1=S", "target": "CA14", "read-out": "enzyme activity", "mode": "inhibitor", "technique": "stopped-flow", "quantity": "pKi", "value": 5.15}
{"SMILES": "CCCC[C@H](NC(=O)[C@H](C)c1c(C)[nH]c2ccc(O)cc12)c1ncc(-c2cc3ccccc3nc2OC)[nH]1", "target": "Prostaglandin E2 receptor EP3 subtype (PTGER3, Homo sapiens, UniProt P43115)", "read-out": "cell-free assay", "quantity": "pKi", "value": 5.27}
{"SMILES": "OC[C@H]1OC(O)[C@H](O)[C@@H](O)[C@@H]1O (stereo partly drawn)", "target": "Hexokinase-1 (Homo sapiens, UniProt P19367)", "read-out": "binding", "technique": "MST", "quantity": "pKd", "value": 3.80}
{"SMILES": "ON=Cc1ccc(-c2ccc(O)c(F)c2)c(Cl)c1O", "target": "Estrogen receptor (ESR1, Homo sapiens, UniProt P03372)", "read-out": "reporter gene", "mode": "agonist", "technique": "luciferase", "quantity": "pEC50", "value": 5.79}
{"SMILES": "CCCOc1cccc2nc(N)n(Cc3ccc(Cl)c(Cl)c3)c12", "target": "Pteridine reductase (PTR1, Trypanosoma brucei brucei, UniProt O76290)", "read-out": "enzyme activity", "mode": "inhibitor", "technique": "absorbance", "quantity": "pKi", "value": 7.30}
{"SMILES": "Cc1occc(=S)c1O", "target": "CA14", "read-out": "enzyme activity", "mode": "inhibitor", "technique": "stopped-flow", "quantity": "pKi", "value": 5.17}
{"SMILES": "C=CC(=O)N1CCC(C(=O)NCC(=O)N2CCN(c3nc(-c4cnc(N)nc4C(F)F)nc(N4CCOCC4)n3)CC2)CC1", "target": "PIK3C3", "read-out": "binding", "technique": "competition with immobilised ligand", "quantity": "pKd", "value": 7.27}
{"SMILES": "CC1Cc2ccccc2N1C(=O)NCCCCN(C)[C@@H]1Cc2cccc3[nH]c(=O)n(c23)C1 (mixture of isomers)", "target": "5-hydroxytryptamine receptor 1A (HTR1A, Homo sapiens, UniProt P08908)", "read-out": "ligand displacement", "technique": "radioligand", "quantity": "pKi", "value": 7.63}
{"SMILES": "CCOCc1nc(O)c(-c2nnc(Cc3ccc(Cl)cn3)o2)c(O)c1-c1c(OC)cccc1OC", "target": "Apelin receptor (APLNR, Homo sapiens, UniProt P35414)", "read-out": "cell-free assay", "technique": "radioligand", "quantity": "pKd", "value": 9.82}
{"SMILES": "C=C(C)[C@@H]1CC=C(C)C(=O)C1", "target": "OR1A1 (Homo sapiens, UniProt Q9P1Q5)", "read-out": "cAMP", "mode": "agonist", "technique": "luciferase", "quantity": "pEC50", "value": 5.14}
{"SMILES": "COc1ccc2c(c1)c(CC(=O)O)c(C)n2C(=O)c1ccc(Cl)cc1", "target": "Peroxisome proliferator-activated receptor gamma (Pparg, Mus musculus, UniProt P37238)", "read-out": "reporter gene", "mode": "agonist", "technique": "luciferase", "quantity": "pEC50", "value": 4.92}
